# According to ChEMBL document CHEMBL4387708, “Enhancement of Benzothiazoles as Pteridine Reductase-1 Inhibitors for the Treatment of Trypanosomatidic Infections” (J Med Chem, 2019):
# Test system: Trypanosoma cruzi
# Assay: Growth inhibition of trypomastigote form of Trypanosoma cruzi Y infected in human U2OS cells at 50 uM measured after 72 hrs by DRAQ5 DNA dye based confocal microscopic analysis relative to control
# Format: organism-based
# Details: Trypanosoma cruzi, Y, U2OS, read-out: GI
row,SMILES,inhibition at 50 µM
1,Nc1nc2ccc(SCc3ccc(Cl)c(Cl)c3)cc2s1,21.4%
2,COC(=O)c1ccc(CSc2ccc3nc(N)sc3c2)cc1,23%
3,N#Cc1ccc(CSc2ccc3nc(N)sc3c2)cc1,27.3%

# Same assay, conditions: trypanosoma cruzi, 50 µM
row,SMILES,growth inhibition (GI)
1,N#Cc1ccc(CS(=O)(=O)c2ccc3nc(N)sc3c2)cc1,Non-Toxic

# Test system: Leishmania infantum
# Assay: Growth inhibition of luciferase expressing Leishmania infantum axenic amastigotes infected in human THP1 cells at 10 uM measured after 72 hrs by steady-glo luminescence assay relative to control
# Format: organism-based
# Details: leishmania infantum, 72 h, 10 µM
row,SMILES,growth inhibition (GI)
1,Nc1nc2ccc(SCc3ccc(Cl)c(Cl)c3)cc2s1,Non-Toxic
2,COC(=O)c1ccc(CSc2ccc3nc(N)sc3c2)cc1,Non-Toxic
3,N#Cc1ccc(CS(=O)(=O)c2ccc3nc(N)sc3c2)cc1,Non-Toxic
4,N#Cc1ccc(CSc2ccc3nc(N)sc3c2)cc1,Non-Toxic

# Biological target: T1, Pteridine reductase 1 (Leishmania major, UniProt Q01782)
# T1 sequence (Q01782 whole entry): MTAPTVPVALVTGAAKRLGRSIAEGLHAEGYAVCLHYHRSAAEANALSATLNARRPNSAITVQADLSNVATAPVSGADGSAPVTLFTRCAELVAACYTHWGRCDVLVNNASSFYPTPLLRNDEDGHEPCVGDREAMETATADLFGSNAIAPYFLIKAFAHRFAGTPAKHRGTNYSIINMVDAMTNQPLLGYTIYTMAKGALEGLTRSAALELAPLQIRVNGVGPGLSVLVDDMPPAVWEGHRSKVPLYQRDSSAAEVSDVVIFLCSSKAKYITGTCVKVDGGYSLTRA
# Assay: Inhibition of Leishmania major pteridine reductase 1 using di-hydrobiopterine as substrate in presence of NADPH
# Details: read-out: IC50
# Outline: (§1)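 Photometric PTR1 assay with NADPH and dihydrobiopterin substrate. H₄B formation is coupled non-enzymatically to cytochrome c reduction, read as signal increase at 550 nm.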
row,SMILES,IC50
1,Nc1nc2ccc(SCc3ccc(Cl)c(Cl)c3)cc2s1,10 µM
2,COC(=O)c1ccc(CSc2ccc3nc(N)sc3c2)cc1,47.6 µM
3,N#Cc1ccc(CSc2ccc3nc(N)sc3c2)cc1,12.4 µM

# Biological target: not listed separately
# Assay: Inhibition of N-terminal His-tagged Trypanosoma brucei pteridine reductase 1 using di-hydrobiopterine as substrate measured at 1 min interval for 50 mins in presence of NADPH
# Details: not given
# Outline: as §1
row,SMILES,IC50
1,Nc1nc2ccc(SCc3ccc(Cl)c(Cl)c3)cc2s1,0.9 µM
2,COC(=O)c1ccc(CSc2ccc3nc(N)sc3c2)cc1,0.92 µM
3,N#Cc1ccc(CS(=O)(=O)c2ccc3nc(N)sc3c2)cc1,3 µM
4,N#Cc1ccc(CSc2ccc3nc(N)sc3c2)cc1,0.35 µM

# Test system: Trypanosoma brucei
# Assay: Inhibition of N-terminal His-tagged Trypanosoma brucei pteridine reductase 1 at 50 uM using di-hydrobiopterine as substrate measured at 1 min interval for 50 mins in presence of NADPH relative to control
# Details: not given
# Outline: as §1
row,SMILES,inhibition
1,Nc1nc2ccc(SCc3ccc(Cl)c(Cl)c3)cc2s1,> 60%
2,COC(=O)c1ccc(CSc2ccc3nc(N)sc3c2)cc1,> 60%
3,N#Cc1ccc(CS(=O)(=O)c2ccc3nc(N)sc3c2)cc1,> 60%
4,N#Cc1ccc(CSc2ccc3nc(N)sc3c2)cc1,> 60%

# Biological target: T2, Pteridine reductase 1 (Leishmania major) (UniProt Q01782)
# T2 sequence (whole entry): T1 sequence (Q01782 whole entry)
# Assay: Inhibition of Leishmania major pteridine reductase 1 at 50 uM using di-hydrobiopterine as substrate in presence of NADPH relative to control
# Details: not given
# Outline: as §1
row,SMILES,inhibition
1,Nc1nc2ccc(SCc3ccc(Cl)c(Cl)c3)cc2s1,> 60%
2,COC(=O)c1ccc(CSc2ccc3nc(N)sc3c2)cc1,> 60%
3,N#Cc1ccc(CS(=O)(=O)c2ccc3nc(N)sc3c2)cc1,55.5%
4,N#Cc1ccc(CSc2ccc3nc(N)sc3c2)cc1,> 60%

# Test system: Trypanosoma brucei
# Assay: Growth inhibition of Trypanosoma brucei bloodstream forms at 10 uM measured after 72 hrs by resazurin-based fluorescence assay relative to control
# Format: organism-based
# Details: Trypanosoma brucei, read-out: GI
row,SMILES,inhibition at 10 µM
1,Nc1nc2ccc(SCc3ccc(Cl)c(Cl)c3)cc2s1,41 to 46%
2,COC(=O)c1ccc(CSc2ccc3nc(N)sc3c2)cc1,7 to 17%
3,N#Cc1ccc(CS(=O)(=O)c2ccc3nc(N)sc3c2)cc1,9 to 13%
4,N#Cc1ccc(CSc2ccc3nc(N)sc3c2)cc1,29 to 35%

# Test system: Trypanosoma brucei
# Assay: Inhibition of PTR1 in Trypanosoma brucei bloodstream forms assessed as potentiation of methotrexate-induced parasitic cell growth inhibition at 10 uM measured after 72 hrs by resazurin-based fluorescence assay (reference value: 19 +/- 6%)
# Details: not given
# Outline: (§2)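 Bloodstream-form T. brucei resazurin assay: 72 h at 37 °C, 5% CO₂, then fluorescence at ex 540/em 620 nm. Benzothiazole was tested at 10 μM alone and with 4 μM methotrexate. The index is the combination's activity divided by the sum of the activities of 10 μM benzothiazole and 4 μM methotrexate given separately.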
row,SMILES,growth inhibition (GI)
1,Nc1nc2ccc(SCc3ccc(Cl)c(Cl)c3)cc2s1,65%
2,COC(=O)c1ccc(CSc2ccc3nc(N)sc3c2)cc1,69%
3,N#Cc1ccc(CS(=O)(=O)c2ccc3nc(N)sc3c2)cc1,48%
4,N#Cc1ccc(CSc2ccc3nc(N)sc3c2)cc1,63%

# Test system: Trypanosoma brucei
# Assay: Inhibition of PTR1 in Trypanosoma brucei bloodstream forms assessed as potentiation of methotrexate-induced parasitic cell growth inhibition by measuring potentiation index at 10 uM measured after 72 hrs by resazurin-based fluorescence assay relative to control (methotrexate)
# Format: functional
# Details: not given
# Outline: as §2
row,SMILES,Ratio
1,Nc1nc2ccc(SCc3ccc(Cl)c(Cl)c3)cc2s1,1.1
2,COC(=O)c1ccc(CSc2ccc3nc(N)sc3c2)cc1,2.7
3,N#Cc1ccc(CS(=O)(=O)c2ccc3nc(N)sc3c2)cc1,1.5
4,N#Cc1ccc(CSc2ccc3nc(N)sc3c2)cc1,1.3

# Biological target: Voltage-gated inwardly rectifying potassium channel KCNH2 (Homo sapiens, UniProt Q12809)
# Assay: Displacement of Tracer Red from human ERG by fluorescence polarization assay
# Details: not given
# Voltage-gated inwardly rectifying potassium channel KCNH2, sequence (Q12809 whole entry): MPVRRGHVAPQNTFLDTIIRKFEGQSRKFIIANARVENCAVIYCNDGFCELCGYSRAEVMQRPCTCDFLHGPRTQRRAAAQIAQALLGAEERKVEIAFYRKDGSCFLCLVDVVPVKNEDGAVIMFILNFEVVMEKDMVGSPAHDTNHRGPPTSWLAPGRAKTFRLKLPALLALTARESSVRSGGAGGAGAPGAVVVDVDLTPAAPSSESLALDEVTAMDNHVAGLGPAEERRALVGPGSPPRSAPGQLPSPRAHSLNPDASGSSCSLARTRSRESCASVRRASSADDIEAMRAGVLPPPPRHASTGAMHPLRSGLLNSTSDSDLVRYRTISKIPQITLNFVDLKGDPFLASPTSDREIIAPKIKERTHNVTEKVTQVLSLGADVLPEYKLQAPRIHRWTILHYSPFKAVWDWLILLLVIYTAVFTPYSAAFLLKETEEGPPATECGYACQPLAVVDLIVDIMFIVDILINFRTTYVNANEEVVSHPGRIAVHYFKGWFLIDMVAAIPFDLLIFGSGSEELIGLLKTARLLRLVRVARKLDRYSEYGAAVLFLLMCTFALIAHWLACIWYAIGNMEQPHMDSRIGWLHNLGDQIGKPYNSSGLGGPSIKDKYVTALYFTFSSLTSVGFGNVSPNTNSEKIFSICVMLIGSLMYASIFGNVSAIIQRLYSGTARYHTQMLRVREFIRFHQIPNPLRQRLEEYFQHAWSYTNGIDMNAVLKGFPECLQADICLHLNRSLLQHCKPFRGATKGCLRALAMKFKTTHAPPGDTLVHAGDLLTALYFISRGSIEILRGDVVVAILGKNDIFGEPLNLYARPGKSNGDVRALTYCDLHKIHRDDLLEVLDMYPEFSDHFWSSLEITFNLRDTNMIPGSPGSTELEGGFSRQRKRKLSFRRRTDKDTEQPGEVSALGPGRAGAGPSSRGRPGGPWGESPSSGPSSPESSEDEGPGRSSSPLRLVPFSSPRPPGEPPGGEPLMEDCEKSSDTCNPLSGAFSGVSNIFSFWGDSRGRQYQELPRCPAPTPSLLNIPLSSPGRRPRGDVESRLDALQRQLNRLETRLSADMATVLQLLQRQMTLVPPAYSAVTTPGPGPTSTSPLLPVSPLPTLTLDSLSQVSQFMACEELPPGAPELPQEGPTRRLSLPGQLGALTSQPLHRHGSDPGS
row,SMILES,IC50
1,Nc1nc2ccc(SCc3ccc(Cl)c(Cl)c3)cc2s1,> 25 µM
2,COC(=O)c1ccc(CSc2ccc3nc(N)sc3c2)cc1,> 25 µM
3,N#Cc1ccc(CS(=O)(=O)c2ccc3nc(N)sc3c2)cc1,> 25 µM

# Biological target: T3, Cytochrome P450 1A2 (Homo sapiens, UniProt P05177)
# T3 sequence (P05177 whole entry): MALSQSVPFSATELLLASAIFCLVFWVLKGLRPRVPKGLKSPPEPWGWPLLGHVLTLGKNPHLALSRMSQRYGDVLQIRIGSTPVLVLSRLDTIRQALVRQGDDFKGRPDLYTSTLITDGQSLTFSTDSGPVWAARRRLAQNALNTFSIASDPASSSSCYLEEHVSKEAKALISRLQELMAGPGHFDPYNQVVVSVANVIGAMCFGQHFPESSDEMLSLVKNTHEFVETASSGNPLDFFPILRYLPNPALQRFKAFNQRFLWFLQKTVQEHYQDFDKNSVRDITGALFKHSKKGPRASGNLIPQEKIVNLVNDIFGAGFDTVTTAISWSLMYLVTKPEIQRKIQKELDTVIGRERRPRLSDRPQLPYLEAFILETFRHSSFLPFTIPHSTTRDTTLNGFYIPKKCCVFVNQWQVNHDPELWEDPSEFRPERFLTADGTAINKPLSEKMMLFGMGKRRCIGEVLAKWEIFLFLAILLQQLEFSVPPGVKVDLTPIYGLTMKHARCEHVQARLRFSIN
# Assay: Inhibition of human CYP1A2 expressed in baculovirus infected insect cells using beetle D-luciferin as substrate preincubated for 30 mins followed by NADPH addition and measured after 30 mins by CYP450-Glo assay
# Details: not given
row,SMILES,IC50
1,Nc1nc2ccc(SCc3ccc(Cl)c(Cl)c3)cc2s1,10 to 25 µM
2,COC(=O)c1ccc(CSc2ccc3nc(N)sc3c2)cc1,10 to 25 µM
3,N#Cc1ccc(CS(=O)(=O)c2ccc3nc(N)sc3c2)cc1,> 25 µM
4,N#Cc1ccc(CSc2ccc3nc(N)sc3c2)cc1,> 25 µM

# Biological target: Cytochrome P450 2C9 (Homo sapiens, UniProt P11712)
# Assay: Inhibition of human CYP2C9 expressed in baculovirus infected insect cells using beetle D-luciferin as substrate preincubated for 30 mins followed by NADPH addition and measured after 30 mins by CYP450-Glo assay
# Details: not given
# Cytochrome P450 2C9, sequence (P11712 whole entry): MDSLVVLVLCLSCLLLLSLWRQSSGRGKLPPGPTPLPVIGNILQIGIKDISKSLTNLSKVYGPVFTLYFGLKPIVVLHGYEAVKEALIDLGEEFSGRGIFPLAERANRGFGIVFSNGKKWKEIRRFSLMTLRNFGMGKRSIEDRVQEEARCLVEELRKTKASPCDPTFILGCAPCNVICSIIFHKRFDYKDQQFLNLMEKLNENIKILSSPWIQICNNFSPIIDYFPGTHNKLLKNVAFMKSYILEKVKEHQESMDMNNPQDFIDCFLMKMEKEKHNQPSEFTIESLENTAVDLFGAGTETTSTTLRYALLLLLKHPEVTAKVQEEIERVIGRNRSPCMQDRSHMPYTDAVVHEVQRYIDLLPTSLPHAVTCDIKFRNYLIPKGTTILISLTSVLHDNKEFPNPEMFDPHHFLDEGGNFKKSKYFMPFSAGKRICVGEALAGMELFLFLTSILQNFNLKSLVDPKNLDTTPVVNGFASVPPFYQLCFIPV
row,SMILES,IC50
1,Nc1nc2ccc(SCc3ccc(Cl)c(Cl)c3)cc2s1,> 25 µM
2,COC(=O)c1ccc(CSc2ccc3nc(N)sc3c2)cc1,< 10 µM
3,N#Cc1ccc(CS(=O)(=O)c2ccc3nc(N)sc3c2)cc1,> 25 µM
4,N#Cc1ccc(CSc2ccc3nc(N)sc3c2)cc1,10 to 25 µM

# Biological target: Cytochrome P450 2C19 (Homo sapiens, UniProt P33261)
# Assay: Inhibition of human CYP2C19 expressed in baculovirus infected insect cells using beetle D-luciferin as substrate preincubated for 30 mins followed by NADPH addition and measured after 30 mins by CYP450-Glo assay
# Details: not given
# Cytochrome P450 2C19, sequence (P33261 whole entry): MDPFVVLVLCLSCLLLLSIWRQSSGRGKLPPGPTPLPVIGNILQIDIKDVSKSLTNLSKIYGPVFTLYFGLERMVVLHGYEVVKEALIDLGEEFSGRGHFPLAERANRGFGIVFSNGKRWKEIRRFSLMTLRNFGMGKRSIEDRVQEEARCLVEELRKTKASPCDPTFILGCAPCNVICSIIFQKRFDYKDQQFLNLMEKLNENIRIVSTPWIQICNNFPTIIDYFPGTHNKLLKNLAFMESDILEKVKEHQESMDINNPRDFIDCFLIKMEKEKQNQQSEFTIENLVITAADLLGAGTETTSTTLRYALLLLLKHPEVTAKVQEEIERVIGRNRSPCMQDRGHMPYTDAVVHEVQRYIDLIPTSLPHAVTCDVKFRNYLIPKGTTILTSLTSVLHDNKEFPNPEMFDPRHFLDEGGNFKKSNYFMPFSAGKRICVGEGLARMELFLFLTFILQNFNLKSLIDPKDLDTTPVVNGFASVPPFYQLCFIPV
row,SMILES,IC50
1,Nc1nc2ccc(SCc3ccc(Cl)c(Cl)c3)cc2s1,< 10 µM
2,COC(=O)c1ccc(CSc2ccc3nc(N)sc3c2)cc1,< 10 µM
3,N#Cc1ccc(CS(=O)(=O)c2ccc3nc(N)sc3c2)cc1,10 to 25 µM
4,N#Cc1ccc(CSc2ccc3nc(N)sc3c2)cc1,< 10 µM

# Biological target: Cytochrome P450 2D6 (Homo sapiens, UniProt P10635)
# Assay: Inhibition of human CYP2D6 expressed in baculovirus infected insect cells using beetle D-luciferin as substrate preincubated for 30 mins followed by NADPH addition and measured after 30 mins by CYP450-Glo assay
# Details: not given
# Cytochrome P450 2D6, sequence (P10635 whole entry): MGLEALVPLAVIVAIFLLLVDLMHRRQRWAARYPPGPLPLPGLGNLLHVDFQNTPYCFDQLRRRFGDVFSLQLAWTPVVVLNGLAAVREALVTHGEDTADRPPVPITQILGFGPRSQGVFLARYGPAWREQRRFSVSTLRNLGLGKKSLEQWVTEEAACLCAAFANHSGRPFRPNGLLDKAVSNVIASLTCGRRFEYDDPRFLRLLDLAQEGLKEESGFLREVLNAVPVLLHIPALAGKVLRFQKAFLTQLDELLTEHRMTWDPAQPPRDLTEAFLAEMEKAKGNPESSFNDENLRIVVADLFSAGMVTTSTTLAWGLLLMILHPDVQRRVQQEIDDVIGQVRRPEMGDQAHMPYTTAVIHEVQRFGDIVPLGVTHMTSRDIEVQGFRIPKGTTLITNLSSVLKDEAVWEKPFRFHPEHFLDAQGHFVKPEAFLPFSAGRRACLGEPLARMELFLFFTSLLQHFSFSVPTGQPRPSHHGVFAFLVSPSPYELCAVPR
row,SMILES,IC50
1,Nc1nc2ccc(SCc3ccc(Cl)c(Cl)c3)cc2s1,< 10 µM
2,COC(=O)c1ccc(CSc2ccc3nc(N)sc3c2)cc1,< 10 µM
3,N#Cc1ccc(CS(=O)(=O)c2ccc3nc(N)sc3c2)cc1,< 10 µM
4,N#Cc1ccc(CSc2ccc3nc(N)sc3c2)cc1,< 10 µM

# Biological target: Cytochrome P450 3A4 (Homo sapiens, UniProt P08684)
# Assay: Inhibition of human CYP3A4 expressed in baculovirus infected insect cells using beetle D-luciferin as substrate preincubated for 30 mins followed by NADPH addition and measured after 30 mins by CYP450-Glo assay
# Details: not given
# Cytochrome P450 3A4, sequence (P08684 whole entry): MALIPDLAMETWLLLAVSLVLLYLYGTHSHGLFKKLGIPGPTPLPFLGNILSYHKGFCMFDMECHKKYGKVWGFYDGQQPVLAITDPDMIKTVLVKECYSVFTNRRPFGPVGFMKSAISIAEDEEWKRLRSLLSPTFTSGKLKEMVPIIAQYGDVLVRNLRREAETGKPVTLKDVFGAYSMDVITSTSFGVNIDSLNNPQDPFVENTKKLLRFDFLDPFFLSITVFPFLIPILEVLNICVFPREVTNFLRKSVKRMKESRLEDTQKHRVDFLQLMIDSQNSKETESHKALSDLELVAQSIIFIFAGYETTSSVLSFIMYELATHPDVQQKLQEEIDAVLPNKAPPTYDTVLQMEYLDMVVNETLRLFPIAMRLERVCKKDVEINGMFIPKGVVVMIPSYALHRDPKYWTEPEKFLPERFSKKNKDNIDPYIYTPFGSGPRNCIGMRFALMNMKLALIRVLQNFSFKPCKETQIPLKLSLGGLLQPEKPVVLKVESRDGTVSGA
row,SMILES,IC50
1,Nc1nc2ccc(SCc3ccc(Cl)c(Cl)c3)cc2s1,< 10 µM
2,COC(=O)c1ccc(CSc2ccc3nc(N)sc3c2)cc1,< 10 µM
3,N#Cc1ccc(CS(=O)(=O)c2ccc3nc(N)sc3c2)cc1,< 10 µM
4,N#Cc1ccc(CSc2ccc3nc(N)sc3c2)cc1,< 10 µM

# Test system: not listed separately
# Assay: Cytotoxicity against human A549 cells after 48 hrs by Celltiter-glo assay
# Format: cell-based
# Details: not given
row,SMILES,GI50 at 48 h
1,Nc1nc2ccc(SCc3ccc(Cl)c(Cl)c3)cc2s1,10 to 25 µM
2,COC(=O)c1ccc(CSc2ccc3nc(N)sc3c2)cc1,> 25 µM
3,N#Cc1ccc(CS(=O)(=O)c2ccc3nc(N)sc3c2)cc1,> 25 µM
4,N#Cc1ccc(CSc2ccc3nc(N)sc3c2)cc1,> 25 µM

# Test system: not listed separately
# Assay: Cytotoxicity against human THP1 cells after 72 hrs by MTT assay
# Format: cell-based, THP-1
# Details: read-out: NOAEL
row,SMILES,MNTC at 72 h
1,Nc1nc2ccc(SCc3ccc(Cl)c(Cl)c3)cc2s1,> 25 µM
2,COC(=O)c1ccc(CSc2ccc3nc(N)sc3c2)cc1,10 to 25 µM
3,N#Cc1ccc(CS(=O)(=O)c2ccc3nc(N)sc3c2)cc1,> 25 µM
4,N#Cc1ccc(CSc2ccc3nc(N)sc3c2)cc1,> 25 µM

# Test system: not listed separately
# Assay: Cytotoxicity against human U2OS cells assessed as reduction in cell number
# Format: cell-based
# Details: not given
row,SMILES,GI50
1,Nc1nc2ccc(SCc3ccc(Cl)c(Cl)c3)cc2s1,> 25 µM
2,COC(=O)c1ccc(CSc2ccc3nc(N)sc3c2)cc1,> 25 µM
3,N#Cc1ccc(CS(=O)(=O)c2ccc3nc(N)sc3c2)cc1,> 25 µM
4,N#Cc1ccc(CSc2ccc3nc(N)sc3c2)cc1,> 25 µM

# Test system: not listed separately
# Assay: Mitochondrial toxicity in human 786-O cells measured after 6 hrs by MitoTracker Red chloromethyl-X-rosamine based assay
# Format: cell-based, 786-0
# Details: not given
row,SMILES,IC50 at 6 h
1,Nc1nc2ccc(SCc3ccc(Cl)c(Cl)c3)cc2s1,> 25 µM
2,COC(=O)c1ccc(CSc2ccc3nc(N)sc3c2)cc1,> 25 µM
3,N#Cc1ccc(CS(=O)(=O)c2ccc3nc(N)sc3c2)cc1,> 25 µM
4,N#Cc1ccc(CSc2ccc3nc(N)sc3c2)cc1,< 10 µM

# Test system: not listed separately
# Assay: Selectivity ratio of IC50 for Leishmania major pteridine reductase 1 to IC50 for N-terminal His-tagged Trypanosoma brucei pteridine reductase 1
# Details: not given
row,SMILES,Ratio IC50
1,Nc1nc2ccc(SCc3ccc(Cl)c(Cl)c3)cc2s1,2 to 100
2,COC(=O)c1ccc(CSc2ccc3nc(N)sc3c2)cc1,2 to 100
3,N#Cc1ccc(CS(=O)(=O)c2ccc3nc(N)sc3c2)cc1,2 to 100
4,N#Cc1ccc(CSc2ccc3nc(N)sc3c2)cc1,2 to 100
